Reference: ChEMBL document CHEMBL1156133, “Losartan-antioxidant hybrids: novel molecules for the prevention of hypertension-induced cardiovascular damage” (J Med Chem, 2009)
Active and inactive are the calls of the source. The calls are words filed in the database; no cut-off is given here.

Key:
[1] = Antioxidant activity assessed as inhibition of oxidation of chromogen (ABTS) measured per mmol/L of product by total antioxidant assay; format: functional
Procedure, shortened: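 Total antioxidant status kit: inhibition of ABTS oxidation by metmyoglobin and hydrogen peroxide, followed at 600 nm absorbance; antioxidant ability proportional to absorbance reduction, expressed as mM. Compounds tested at 1 mmol/L.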

[2] = tested on: VSMC; assay: Displacement of [125I]angiotensin II from angiotensin 2 receptor in Wistar rat VSMC cells by gamma-counter; format: cell-based; set-up: concentration or dose not given beside the values
Procedure, shortened: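 Rat aortic VSMC (collagenase-derived primary cultures, passages 3-5) resuspended in Tris-glucose-NaCl buffer pH 7.4 at 0.5 μg/μL protein; 125 μg protein incubated 45 min with 0.15 nM 125I-angiotensin II plus compound. Bound separated by centrifugation, pellet washed with cold 0.15 M NaCl, gamma counted; nonspecific binding with 10^-4 M angiotensin II.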

[3] = tested on: Rattus norvegicus; assay: Antihypertensive activity in L-NAME-induced Wistar rat assessed as decrease in blood protein level at 20 mg/kg/day, po for last 4 weeks measured after 8 weeks; format: functional
Procedure, shortened: (§1)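 Two-month-old male Wistar rats given L-NAME in drinking water (20 mg/kg/day) for 8 weeks. From week 4, treatment is given daily in drinking water during 12.00–18.00 h, at the dose stated in the line. Ten rats per group. Sacrificed under halothane between 9.00 and 10.00 h. Serum is measured on an automatic analyzer. Mean ± SEM, nonparametric statistics.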

[4] = tested on: Rattus norvegicus; assay: Antihypertensive activity in L-NAME-induced Wistar rat assessed as decrease in blood creatinine level at 20 mg/kg/day, po for last 4 weeks measured after 8 weeks; format: functional; procedure, shortened: as §1
[5] = tested on: Rattus norvegicus; assay: Antihypertensive activity in L-NAME-induced Wistar rat assessed as decrease in blood urea level at 20 mg/kg/day, po for last 4 weeks measured after 8 weeks; format: functional; procedure, shortened: as §1
[6] = tested on: Rattus norvegicus; assay: Antihypertensive activity in L-NAME-induced Wistar rat assessed as decrease in blood Na+ level at 20 mg/kg/day, po for last 4 weeks measured after 8 weeks; format: functional; procedure, shortened: as §1
[7] = tested on: Rattus norvegicus; assay: Antihypertensive activity in L-NAME-induced Wistar rat assessed as decrease in blood glucose level at 20 mg/kg/day, po for last 4 weeks measured after 8 weeks; format: functional; procedure, shortened: as §1
[8] = tested on: Rattus norvegicus; assay: Antihypertensive activity in L-NAME-induced Wistar rat assessed as decrease in blood cholesterol level at 20 mg/kg/day, po for last 4 weeks measured after 8 weeks; format: functional; procedure, shortened: as §1
[9] = tested on: Rattus norvegicus; assay: Antihypertensive activity in Wistar rat assessed as normalization of L-NAME-induced heart weight at 20 mg/kg/day, po for 4 weeks in presence of L-NAME; format: functional, organism-based; settings: 28 mg/kg, in the assay text read “28 mg/kg/day” for “20 mg/kg/day”
Procedure, shortened: (§2)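 L-NAME (20 mg/kg/day, drinking water, 8 weeks) hypertensive two-month-old male Wistar rats; treatments in drinking water daily for the last 4 weeks. Systolic pressure by tail-cuff in conscious animals. At sacrifice heart weighed (corrected to body weight); aortic rings from descending thoracic aorta, formaldehyde-flushed, media thickness by planimetry. Mean ± SEM of 10 rats.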

[10] = tested on: Rattus norvegicus; assay: Antihypertensive activity in Wistar rat assessed as normalization of L-NAME-induced systolic blood pressure at 10 mg/kg/day, po for 4 weeks; format: functional, organism-based; settings: Artery; procedure, shortened: as §2
[11] = tested on: Rattus norvegicus; assay: Antihypertensive activity in L-NAME-induced Wistar rat assessed as decrease in blood calcium level at 20 mg/kg/day, po for last 4 weeks measured after 8 weeks; format: functional; procedure, shortened: as §1
[12] = tested on: Rattus norvegicus; assay: Antihypertensive activity in L-NAME-induced Wistar rat assessed as decrease in blood AST level at 20 mg/kg/day, po for last 4 weeks measured after 8 weeks; format: functional; procedure, shortened: as §1
[13] = tested on: Rattus norvegicus; assay: Antihypertensive activity in L-NAME-induced Wistar rat assessed as decrease in blood […] level at 20 mg/kg/day, po for last 4 weeks measured after 8 weeks; format: functional; procedure, shortened: as §1
[14] = tested on: Rattus norvegicus; assay: Antihypertensive activity in L-NAME-induced Wistar rat assessed as decrease in blood ALT level at 20 mg/kg/day, po for last 4 weeks measured after 8 weeks; format: functional; procedure, shortened: as §1
[15] = tested on: Rattus norvegicus; assay: Antihypertensive activity in Wistar rat assessed as normalization of L-NAME-induced systolic blood pressure at 20 mg/kg/day, po for 4 weeks; format: functional, organism-based; settings: Artery; procedure, shortened: as §2
[16] = tested on: Rattus norvegicus; assay: Antihypertensive activity in Wistar rat assessed as normalization of L-NAME-induced aorta thickness at 10 mg/kg/day, po for 4 weeks; format: functional, organism-based; procedure, shortened: as §2
[17] = tested on: Rattus norvegicus; assay: Antihypertensive activity in L-NAME-induced Wistar rat assessed as decrease in blood LDH level at 20 mg/kg/day, po for last 4 weeks measured after 8 weeks; format: functional; procedure, shortened: as §1
[18] = tested on: Rattus norvegicus; assay: Antihypertensive activity in L-NAME-induced Wistar rat assessed as decrease in blood triglyceride level at 20 mg/kg/day, po for last 4 weeks measured after 8 weeks; format: functional; procedure, shortened: as §1
[19] = tested on: Rattus norvegicus; assay: Plasma concentration in po dosed Wistar rat assessed as losartan level after 4 weeks; format: ADME, organism-based; settings: in vivo, 672 h
Procedure, shortened: (§3)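 Separate groups of Wistar rats dosed in drinking water for 4 weeks (n = 4-6 per group), then sacrificed and plasma analyzed by HPLC-MS/MS (triple quadrupole, electrospray), isocratic MeOH/water with 0.1% formic acid, 40 °C. Two plasma samples per animal; mean ± SEM.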

[20] = tested on: Rattus norvegicus; assay: Plasma concentration in po dosed Wistar rat assessed as EXP-3174 level after 4 weeks; format: ADME, organism-based; settings: in vivo, 672 h; procedure, shortened: as §3
[21] = tested on: Rattus norvegicus; assay: Antihypertensive activity in L-NAME-induced Wistar rat assessed as decrease in blood urea level at 28 mg/kg/day, po for last 4 weeks measured after 8 weeks; format: functional; procedure, shortened: as §1
[22] = tested on: Rattus norvegicus; assay: Antihypertensive activity in Wistar rat assessed as normalization of L-NAME-induced systolic blood pressure at 28 mg/kg/day, po for 4 weeks; format: functional, organism-based; settings: Artery; procedure, shortened: as §2
[23] = tested on: Rattus norvegicus; assay: Antihypertensive activity in L-NAME-induced Wistar rat assessed as decrease in blood ALT level at 28 mg/kg/day, po for last 4 weeks measured after 8 weeks; format: functional; procedure, shortened: as §1
[24] = tested on: Rattus norvegicus; assay: Antihypertensive activity in Wistar rat assessed as normalization of L-NAME-induced HNE-lysine accumulation in vessel walls at 28 mg/kg/day, po for 4 weeks in presence of losartan; format: functional, organism-based
Procedure, shortened: (§4)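 Male Wistar rats on L-NAME in drinking water (20 mg/kg/day) for 8 weeks, treatments in drinking water for the last 4 weeks. Thoracic aorta lysates run on SDS-PAGE and Western blotted for collagen type I, fibronectin or HNE-lysine, with β-tubulin as loading control; ECL detection, densitometry. Expressed as percent of basal; mean ± SEM of 10 experiments.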

[25] = tested on: Rattus norvegicus; assay: Antihypertensive activity in Wistar rat assessed as normalization of L-NAME-induced heart weight at 28 mg/kg/day, po for 4 weeks in presence of L-NAME; format: functional, organism-based; procedure, shortened: as §2
[26] = tested on: Rattus norvegicus; assay: Antihypertensive activity in L-NAME-induced Wistar rat assessed as decrease in blood protein level at 28 mg/kg/day, po for last 4 weeks measured after 8 weeks; format: functional; procedure, shortened: as §1
[27] = tested on: Rattus norvegicus; assay: Antihypertensive activity in L-NAME-induced Wistar rat assessed as decrease in blood Na+ level at 28 mg/kg/day, po for last 4 weeks measured after 8 weeks; format: functional; procedure, shortened: as §1
[28] = tested on: Rattus norvegicus; assay: Antihypertensive activity in L-NAME-induced Wistar rat assessed as decrease in blood triglyceride level at 28 mg/kg/day, po for last 4 weeks measured after 8 weeks; format: functional; procedure, shortened: as §1
[29] = tested on: Rattus norvegicus; assay: Antihypertensive activity in L-NAME-induced Wistar rat assessed as decrease in blood LDH level at 28 mg/kg/day, po for last 4 weeks measured after 8 weeks; format: functional; procedure, shortened: as §1
[30] = tested on: Rattus norvegicus; assay: Antihypertensive activity in L-NAME-induced Wistar rat assessed as decrease in blood glucose level at 28 mg/kg/day, po for last 4 weeks measured after 8 weeks; format: functional; procedure, shortened: as §1
[31] = tested on: Rattus norvegicus; assay: Antihypertensive activity in L-NAME-induced Wistar rat assessed as decrease in blood AST level at 28 mg/kg/day, po for last 4 weeks measured after 8 weeks; format: functional; procedure, shortened: as §1
[32] = tested on: Rattus norvegicus; assay: Antihypertensive activity in L-NAME-induced Wistar rat assessed as decrease in blood creatinine level at 28 mg/kg/day, po for last 4 weeks measured after 8 weeks; format: functional; procedure, shortened: as §1
[33] = tested on: Rattus norvegicus; assay: Antihypertensive activity in Wistar rat assessed as normalization of L-NAME-induced fibronectin content in vessel walls at 28 mg/kg/day, po for 4 weeks in presence of losartan; format: functional, organism-based; procedure, shortened: as §4
[34] = tested on: Rattus norvegicus; assay: Antihypertensive activity in L-NAME-induced Wistar rat assessed as decrease in blood calcium level at 28 mg/kg/day, po for last 4 weeks measured after 8 weeks; format: functional; procedure, shortened: as §1
[35] = tested on: Rattus norvegicus; assay: Antihypertensive activity in Wistar rat assessed as normalization of L-NAME-induced collagen 1 level in vessel walls at 28 mg/kg/day, po for 4 weeks in presence of losartan; format: functional, organism-based; procedure, shortened: as §4
[36] = tested on: Rattus norvegicus; assay: Plasma concentration in po dosed Wistar rat assessed as 3-(3,4-Dihydroxy-phenyl)propionic Acid 2-butyl-5-chloro-3-[2'-(2H-tetrazol-5-yl)-biphenyl-4-ylmethyl]-3H-imidazol-4-ylmethylester level after 4 weeks; format: ADME, organism-based; settings: in vivo, 672 h; procedure, shortened: as §3
[37] = Solubility in water assessed as nonhydrolzed drug level after 2 days; format: physicochemical; settings: read-out: Activity
[38] = tested on: Rattus norvegicus; assay: Antihypertensive activity in L-NAME-induced Wistar rat assessed as decrease in blood […] level at 28 mg/kg/day, po for last 4 weeks measured after 8 weeks; format: functional; procedure, shortened: as §1
[39] = tested on: Rattus norvegicus; assay: Antihypertensive activity in L-NAME-induced Wistar rat assessed as decrease in blood cholesterol level at 28 mg/kg/day, po for last 4 weeks measured after 8 weeks; format: functional; procedure, shortened: as §1

CCCCc1ncc(COC(=O)c2cc(OC)c(O)c(OC)c2)n1Cc1ccc(-c2ccccc2-c2nnn[nH]2)cc1
Activity [1]: 0.31 mmol/L | Activity [2]: 66%

CCCCc1nc(Cl)c(COC(=O)Cc2cc(C(C)(C)C)c(O)c(C(C)(C)C)c2)n1Cc1ccc(-c2ccccc2-c2nnn[nH]2)cc1
Activity [1]: 0.16 mmol/L | Activity [2]: 65%

CCCCc1nc(Cl)c(CO)n1Cc1ccc(-c2ccccc2-c2nnn[nH]2)cc1 [LOSARTAN]
Activity [3]: 5 g/dL | Activity [4]: 0.42 mg/dL | Activity [5]: 24 mg/dL | Activity [6]: 151 mmol/L | Activity [7]: 149 mg/dL | Activity [8]: 48 mg/dL | Activity [9]: Active | Activity [10]: inactive | Activity [11]: 8.3 mg/dL | Activity [12]: 91 IU/L | Activity [1]: 0.04 mmol/L | Activity [13]: 4.7 mmol/L | Activity [14]: 24 IU/L | Activity [15]: Active | Activity [2]: 53% | Activity [16]: inactive | Activity [17]: 622 IU/L | Activity [18]: 65 mg/dL

CCCCc1nc(Cl)c(COC(=O)C2(C)CCc3c(C)c(O)c(C)c(C)c3O2)n1Cc1ccc(-c2ccccc2-c2nnn[nH]2)cc1 (stereo not given)
Activity [1]: 0.25 mmol/L | Activity [2]: 68%

CCCCc1nc(Cl)c(CO)n1Cc1ccc(-c2ccccc2-c2nn[nH]n2)cc1 [LOSARTAN]
concentration [19]: 0.0244 µM | concentration [20]: 0.039 µM

CCCCc1ncc(COC(=O)C2(C)CCc3c(C)c(O)c(C)c(C)c3O2)n1Cc1ccc(-c2ccccc2-c2nnn[nH]2)cc1 (stereo not given)
Activity [1]: 0.27 mmol/L | Activity [2]: 65%

CCCCc1ncc(COC(=O)Cc2cc(C(C)(C)C)c(O)c(C(C)(C)C)c2)n1Cc1ccc(-c2ccccc2-c2nnn[nH]2)cc1
Activity [1]: 0.24 mmol/L | Activity [2]: 77%

CCCCc1nc(Cl)c(COC(=O)CCc2ccc(O)c(O)c2)n1Cc1ccc(-c2ccccc2-c2nnn[nH]2)cc1
Activity [21]: 24 mg/dL | Activity [22]: Active | Activity [23]: 24 IU/L | Activity [24]: Active | Activity [9]: Active | Activity [25]: Active | Activity [26]: 4.5 g/dL | Activity [27]: 151 mmol/L | Activity [28]: 52 mg/dL | Activity [29]: 561 IU/L | Activity [1]: 0.31 mmol/L | concentration [19]: 0.008 µM | Activity [30]: 154 mg/dL | Activity [31]: 83 IU/L | Activity [32]: 0.42 mg/dL | Activity [33]: Active | Activity [34]: 8.6 mg/dL | Activity [35]: Active | Activity [2]: 59% | concentration [36]: 0.171 µM | Activity [16]: inactive | remaining at 48 h [37]: 95.9% | Activity [38]: 4.6 mmol/L | concentration [20]: 0.013 µM | Activity [39]: 52 mg/dL
